According to ChEMBL document CHEMBL1123619, “Isothiourea derivatives of 6-phenyl-2,3,5,6-tetrahydroimidazo[2,1-b]thiazole with broad-spectrum anthelmintic activity” (J Med Chem, 1987):

Assays:
Ovis aries [1] = test: Antihelmethic activity expressed as the percentage of worms eliminated in the feces in sheep large bowel at peroral dose of 30 mg/kg against Trichuris ovis.; format: functional; settings: route oral
In short: (§1)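 Sheep given a single dose, oral or subcutaneous. Total daily feces collected for 4 days after treatment and examined for expelled worms. Necropsy at day 7 after dosing; lungs, liver and gastrointestinal tract removed and remaining worms identified. Activity calculated by comparing worms passed in feces with those remaining at autopsy. Single animals per test unless otherwise indicated.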

Mus musculus [2] = test: Nematocidal activity against Nematospiroides dubius induced necropsy in mouse, after oral administration of 25 mg/kg of the compound; format: functional
In short: (§2)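 Seven-week-old female LACA mice infected orally with 100 N. dubius L3 larvae; single gavage dose given at day 10 of infection, groups of four mice; necropsy 4 days later; percent activity from worm burdens of treated versus untreated groups.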

Mus musculus [3] = test: Nematocidal against Nematospiroides dubius in mouse was determined at 100 mg/kg peroral dose of compound; format: functional; settings: route oral; in short: as §2
Felis catus = test: Antihelmethic activity expressed as the percentage of worms eliminated in the feces in cat tapeworm at peroral dose of 30 mg/kg; worms expelled and no futher segments appeared in the feces for the duration of the test; format: functional, organism-based; set-up: dose 30 mg/kg
Ovis aries [4] = test: Anthelmintic activity against adult liver fluke (Fasciola hepatica) in sheep, after peroral administration of 15 mg/kg was determined; format: functional; settings: route oral
In short: (§3)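 Sheep dosed with a single oral dose. Fecal fluke egg output monitored after treatment. Animals necropsied only if the fecal egg count fell. Postmortem Fasciola hepatica burdens compared with untreated control sheep (mean of 10 controls). Single animals per test unless otherwise indicated, with group size given in parentheses. I denotes no effect on fecal fluke egg output.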

Ovis aries [5] = test: Antihelmethic activity expressed as the percentage of worms eliminated in the feces in sheep abomasum at subcuteneous dose of 30 mg/kg against Trichostrongylus axei; format: functional; in short: as §1
Ovis aries [6] = test: Antihelmethic activity expressed as the percentage of worms eliminated in the feces in sheep […] at subcuteneous dose of 30 mg/kg against Liver fluke Fasciola hepatica.; format: functional
Mus musculus [7] = test: Nematocidal activity against Nematospiroides dubius induced necropsy in mouse, after oral administration of 50 mg/kg of the compound; format: functional; in short: as §2
Ovis aries [8] = test: Antihelmethic activity expressed as the percentage of worms eliminated in the feces in sheep small intestine at peroral dose of 15 mg/kg against Bunostomum trigonocephalum.; format: functional; settings: route oral; in short: as §1
Ovis aries [9] = test: Antihelmethic activity expressed as the percentage of worms eliminated in the feces in sheep large bowel at peroral dose of 30 mg/kg against Lungworm Dictyocaulus filaria.; format: functional; settings: route oral; in short: as §1
Mus musculus [10] = test: Nematocidal activity against Nematospiroides dubius induced necropsy in mouse, after oral administration of 100 mg/kg; format: functional; in short: as §2
Ovis aries [11] = species: Ovis aries; test: Antihelmethic activity expressed as the percentage of worms eliminated in the feces in sheep species.; format: functional
In short: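 Sheep; total daily faeces collected for 4 days after treatment and searched for expelled worms; necropsy 7 days post-dose with lungs, liver and GI tract examined and worms identified; activity from worms passed in faeces versus worms remaining in host at autopsy.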

Mus musculus [12] = test: Nematocidal against Nematospiroides dubius in mouse was determined at 50 mg/kg peroral dose of compound; format: functional; settings: route oral; in short: as §2
Ovis aries [13] = test: Antihelmethic activity expressed as the percentage of worms eliminated in the feces in sheep large bowel at subcuteneous dose of 30 mg/kg against chabertia ovina.; format: functional; in short: as §1
Ovis aries [14] = test: Antihelmethic activity expressed as the percentage of worms eliminated in the feces in sheep abomasum at peroral dose of 30 mg/kg against Haemonchus contortus; format: functional; settings: route oral; in short: as §1
Ovis aries [15] = test: Antihelmethic activity expressed as the percentage of worms eliminated in the feces in sheep small intestine at peroral dose of 30 mg/kg against Cooperia curticei; format: functional; settings: route oral; in short: as §1
Ovis aries [16] = test: Antihelmethic activity expressed as the percentage of worms eliminated in the feces in sheep […] at peroral dose of 15 mg/kg against Liver fluke Fasciola hepatica.; format: functional; settings: route oral
Ovis aries [17] = test: Antihelmethic activity expressed as the percentage of worms eliminated in the feces in sheep small intestine at peroral dose of 30 mg/kg against Strongyloides papillosus; format: functional; settings: route oral; in short: as §1
Ovis aries [18] = test: Antihelmethic activity expressed as the percentage of worms eliminated in the feces in sheep small intestine at subcuteneous dose of 30 mg/kg against Strongyloides papillosus; format: functional; in short: as §1
Ovis aries [19] = test: Antihelmethic activity expressed as the percentage of worms eliminated in the feces in sheep abomasum at peroral dose of 30 mg/kg against Trichostrongylus axei; format: functional; settings: route oral; in short: as §1
Ovis aries [20] = test: Antihelmethic activity expressed as the percentage of worms eliminated in the feces in sheep small intestine at peroral dose of 30 mg/kg against Trichostrongylus axei; format: functional; settings: route oral; in short: as §1
Ovis aries [21] = test: Antihelmethic activity expressed as the percentage of worms eliminated in the feces in sheep small intestine at subcuteneous dose of 30 mg/kg against Nematodirus species; format: functional; in short: as §1
Ovis aries [22] = test: Antihelmethic activity expressed as the percentage of worms eliminated in the feces in sheep small intestine at subcuteneous dose of 30 mg/kg against Bunostomum trigonocephalum.; format: functional; in short: as §1
Ovis aries [23] = test: Antihelmethic activity expressed as the percentage of worms eliminated in the feces in sheep small intestine at peroral dose of 15 mg/kg against Cooperia curticei; format: functional; settings: route oral; in short: as §1
Ovis aries [24] = test: Antihelmethic activity expressed as the percentage of worms eliminated in the feces in sheep small intestine at peroral dose of 15 mg/kg against Trichostrongylus axei; format: functional; settings: route oral; in short: as §1
Canis familiaris = test: Antihelmethic activity expressed as the percentage of worms eliminated in the feces in dog toxascaris at peroral dose of 30 mg/kg; worms voided and toxascaris egg count reduced to zero for the duration of the test; format: functional, organism-based; set-up: dose 30 mg/kg; settings: Canis lupus familiaris
Ovis aries [25] = test: Antihelmethic activity expressed as the percentage of worms eliminated in the feces in sheep small intestine at subcuteneous dose of 30 mg/kg against Trichostrongylus axei; format: functional; in short: as §1
Ovis aries [26] = test: Antihelmethic activity expressed as the percentage of worms eliminated in the feces in sheep […] at subcuteneous dose of 30 mg/kg against Lungworm Dictyocaulus filaria.; format: functional; in short: as §1
Ovis aries [27] = test: Anthelmintic activity against adult liver fluke (Fasciola hepatica) in sheep, after peroral administration of 20 mg/kg was determined; format: functional; settings: route oral; in short: as §3
Ovis aries [28] = test: Toxic activity expressed as the percentage against liver fluke in the sheep at 15 mg/kg peroral administration of dose; format: ADME, organism-based; set-up: dose 15 mg/kg, route oral; settings: in vivo, po
In short: (§4)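 Fasciola hepatica in sheep, controlled test; animals necropsied only when fecal egg count fell; postmortem fluke burdens compared with untreated control sheep (10 controls).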

Ovis aries [29] = test: Antihelmethic activity expressed as the percentage of worms eliminated in the feces in sheep large bowel at peroral dose of 30 mg/kg against Oesophagostomum columbianum.; format: functional; settings: route oral; in short: as §1
Ovis aries [30] = test: Toxic activity expressed as the percentage against liver fluke in the sheep at 30 mg/kg peroral administration of dose; format: ADME, organism-based; set-up: dose 30 mg/kg, route oral; settings: in vivo, po; in short: as §4
Mus musculus [31] = test: Nematocidal against Nematospiroides dubius in mouse was determined at 25 mg/kg peroral dose of compound; format: functional; settings: route oral; in short: as §2
Ovis aries [32] = test: Antihelmethic activity expressed as the percentage of worms eliminated in the feces in sheep large bowl at peroral dose of 15 mg/kg against chabertia ovina.; format: functional; settings: route oral; in short: as §1
Mus musculus [33] = test: Nematocidal activity against Nematospiroides dubius induced necropsy in mouse, after oral administration of 12.5 mg/kg of the compound; format: functional
In short: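 Female LACA mice (7 weeks) infected orally with 100 N. dubius L3 larvae; single oral dose as solution in PEG 400 on infection day 10, four mice per group; necropsied 4 days later; percent activity by comparing treated and untreated worm burdens.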

Ovis aries [34] = test: Antihelmethic activity expressed as the percentage of worms eliminated in the feces in sheep small intestine at peroral dose of 15 mg/kg against Nematodirus species; format: functional; settings: route oral; in short: as §1

With `CS/C(=N\c1cccc(C2CN3CCSC3=N2)c1)Nc1ccc(C#N)cc1` (configuration not stated) the Activity (Ovis aries [1]) was 100%, the Activity (Mus musculus [2]) was 68% and the Activity (Mus musculus [3]) was 100. For the same compound, the Activity (Felis catus) was “no toxic symptoms”, the Activity (Ovis aries [4]) was 83% and the Activity (Ovis aries [5]) was 100%. It also gave an Activity (Ovis aries [6]) of 100%, an Activity (Mus musculus [7]) of 99% and a Reduction (Mus musculus [7]) of 74%. It also gave an Activity (Ovis aries [8]) of 100%, an Activity (Ovis aries [9]) of 100% and a Reduction (Mus musculus [10]) of 99%. The Activity (Ovis aries [11]) was 100%, the Activity (Mus musculus [12]) was 99 and the Activity (Ovis aries [13]) was 96%. The Activity (Ovis aries [14]) was 100%, the Activity (Ovis aries [15]) was 100% and the Activity (Ovis aries [16]) was 100%. The Activity (Ovis aries [17]) was 100%, the Activity (Ovis aries [18]) was 100% and the Activity (Ovis aries [19]) was 100%. It also gave an Activity (Ovis aries [20]) of 100%, an Activity (Ovis aries [21]) of 100% and an Activity (Ovis aries [22]) of 100%. The Activity (Ovis aries [23]) was 99%, the Activity (Ovis aries [24]) was 100% and the Activity (Canis familiaris) was “no toxic symptoms”. The Activity (Ovis aries [25]) was 100%, the Activity (Ovis aries [26]) was 100% and the Activity (Ovis aries [27]) was 89%. For the same compound, the Activity (Ovis aries [28]) was 83%, the Activity (Ovis aries [29]) was 93% and the Activity (Ovis aries [30]) was 97%. The Activity (Mus musculus [31]) was 68, the Activity (Ovis aries [32]) was 99% and the Activity (Mus musculus [33]) was 28%. It also gave an Activity (Ovis aries [34]) of 100%.
